{"source": "the RNAGym collection of RNA variant scans (doi:10.1002/anie.201605470)", "parents": {"B1": {"name": "Osa-1-4 twister ribozyme (parent)", "chain": "CCGCCUAACACUGCCAAUGCCGGUCCCAAGCCCGGAUAAAAGUGGAGGGGGCGG"}}, "data": [{"variants_of": "B1", "assay": "self-cleavage, relative activity (ratio to wild type); higher = more cleavage; co-transcriptional", "outline": "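The 48 positions downstream of the cleavage site in a DNA template for a 54-nucleotide Oryza sativa twister ribozyme carried 97 % wild-type base and 1 % of each other base. After in vitro transcription (2 h, 37 °C) with co-transcriptional self-cleavage, the RNA was reverse-transcribed with a template-switching oligonucleotide, PCR-amplified and deep-sequenced. Relative activity is the fraction cleaved, judged by reads with or without upstream sequence and normalised to wild type.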", "values": [{"variant": "C20U G42A", "self-cleavage": 0.62}, {"variant": "C20U G42U", "self-cleavage": 0.1}, {"variant": "C20U G42C", "self-cleavage": 0.22}, {"variant": "C20U U43C", "self-cleavage": 0.49}, {"variant": "C20U U43G", "self-cleavage": 0.68}, {"variant": "C20U U43A", "self-cleavage": 0.84}, {"variant": "C21G U24A", "self-cleavage": 0.06}, {"variant": "C21G U24G", "self-cleavage": 0.03}, {"variant": "C21G U24C", "self-cleavage": 0.04}, {"variant": "C20U C21G", "self-cleavage": 0.26}, {"variant": "C20U C21U", "self-cleavage": 1.05}, {"variant": "C20U C21A", "self-cleavage": 0.87}, {"variant": "C21A G45A", "self-cleavage": 0.05}, {"variant": "C21A G45U", "self-cleavage": 0.05}, {"variant": "C21A G45C", "self-cleavage": 0.05}, {"variant": "C21A U37G", "self-cleavage": 0.94}, {"variant": "C21A U37C", "self-cleavage": 0.78}, {"variant": "C21A U37A", "self-cleavage": 0.92}, {"variant": "C21A G54A", "self-cleavage": 0.29}, {"variant": "C21A G54C", "self-cleavage": 0.32}, {"variant": "C21A G54U", "self-cleavage": 0.59}, {"variant": "C21U C26A", "self-cleavage": 0.06}, {"variant": "C21U C26U", "self-cleavage": 0.88}, {"variant": "C21U C26G", "self-cleavage": 0.12}, {"variant": "C21A G44A", "self-cleavage": 0.38}, {"variant": "C21A G44U", "self-cleavage": 0.21}, {"variant": "C21A G44C", "self-cleavage": 0.24}, {"variant": "C21G C52A", "self-cleavage": 0.1}, {"variant": "C21G C52U", "self-cleavage": 0.1}, {"variant": "C21G C52G", "self-cleavage": 0.18}, {"variant": "C21U G13C", "self-cleavage": 0.03}, {"variant": "C21U G13U", "self-cleavage": 0.04}, {"variant": "C21U G13A", "self-cleavage": 0.11}, {"variant": "C21A G53U", "self-cleavage": 0.11}, {"variant": "C21A G53C", "self-cleavage": 0.06}, {"variant": "C21A G53A", "self-cleavage": 0.19}, {"variant": "C21U C52G", "self-cleavage": 1.02}, {"variant": "C21U C52A", "self-cleavage": 0.97}, {"variant": "C21U C52U", "self-cleavage": 1.02}, {"variant": "C21A G23U", "self-cleavage": 0.04}, {"variant": "C21A G23A", "self-cleavage": 0.07}, {"variant": "C21A G23C", "self-cleavage": 0.03}, {"variant": "C21G C27U", "self-cleavage": 0.02}, {"variant": "C21G C27G", "self-cleavage": 0.03}, {"variant": "C21G C27A", "self-cleavage": 0.04}, {"variant": "C20U G50A", "self-cleavage": 0.92}, {"variant": "C20U G50U", "self-cleavage": 0.95}, {"variant": "C20U G50C", "self-cleavage": 0.87}, {"variant": "C21U G30C", "self-cleavage": 0.06}, {"variant": "C21U G30A", "self-cleavage": 0.04}, {"variant": "C21U G30U", "self-cleavage": 0.04}, {"variant": "C20G U24C", "self-cleavage": 0.11}, {"variant": "C20G U24G", "self-cleavage": 0.05}, {"variant": "C20G U24A", "self-cleavage": 0.07}, {"variant": "C20U U18C", "self-cleavage": 0.87}, {"variant": "C20U U18G", "self-cleavage": 0.82}, {"variant": "C20U U18A", "self-cleavage": 0.86}, {"variant": "C21A C52A", "self-cleavage": 0.31}, {"variant": "C21A C52G", "self-cleavage": 0.54}, {"variant": "C21A C52U", "self-cleavage": 0.86}, {"variant": "C20U G13U", "self-cleavage": 0.04}, {"variant": "C20U G13A", "self-cleavage": 0.15}, {"variant": "C20U G13C", "self-cleavage": 0.02}, {"variant": "C20U G49A", "self-cleavage": 0.16}, {"variant": "C20U G49U", "self-cleavage": 0.13}, {"variant": "C20U G49C", "self-cleavage": 0.11}, {"variant": "C20U C26A", "self-cleavage": 0.08}, {"variant": "C20U C26G", "self-cleavage": 0.24}, {"variant": "C20U C26U", "self-cleavage": 0.92}, {"variant": "C21A C9U", "self-cleavage": 0.1}, {"variant": "C21A C9G", "self-cleavage": 0.11}, {"variant": "C21A C9A", "self-cleavage": 0.07}, {"variant": "C20U G51C", "self-cleavage": 0.11}, {"variant": "C20U G51U", "self-cleavage": 0.63}, {"variant": "C20U G51A", "self-cleavage": 0.85}, {"variant": "C21A G42U", "self-cleavage": 0.05}, {"variant": "C21A G42A", "self-cleavage": 0.1}, {"variant": "C21A G42C", "self-cleavage": 0.07}, {"variant": "C21G C31A", "self-cleavage": 0.02}, {"variant": "C21G C31U", "self-cleavage": 0.05}, {"variant": "C21G C31G", "self-cleavage": 0.06}, {"variant": "C21G U18A", "self-cleavage": 0.1}, {"variant": "C21G U18G", "self-cleavage": 0.11}, {"variant": "C21G U18C", "self-cleavage": 0.08}, {"variant": "C20U C25G", "self-cleavage": 0.15}, {"variant": "C20U C25U", "self-cleavage": 0.9}, {"variant": "C20U C25A", "self-cleavage": 0.17}, {"variant": "C21G G22U", "self-cleavage": 0.5}, {"variant": "C21G G22C", "self-cleavage": 0.16}, {"variant": "C21G G22A", "self-cleavage": 0.49}, {"variant": "C21U C32U", "self-cleavage": 0.13}, {"variant": "C21U C32A", "self-cleavage": 0.09}, {"variant": "C21U C32G", "self-cleavage": 0.11}, {"variant": "C21G G54A", "self-cleavage": 0.07}, {"variant": "C21G G54U", "self-cleavage": 0.11}, {"variant": "C21G G54C", "self-cleavage": 0.07}, {"variant": "C21U G23A", "self-cleavage": 0.1}, {"variant": "C21U G23C", "self-cleavage": 0.06}, {"variant": "C21U G23U", "self-cleavage": 0.06}, {"variant": "C20U G34C", "self-cleavage": 0.31}, {"variant": "C20U G34A", "self-cleavage": 0.95}, {"variant": "C20U G34U", "self-cleavage": 0.82}, {"variant": "C21G G13C", "self-cleavage": 0.01}, {"variant": "C21G G13A", "self-cleavage": 0.02}, {"variant": "C21G G13U", "self-cleavage": 0.02}, {"variant": "C20U C27U", "self-cleavage": 0.26}, {"variant": "C20U C27A", "self-cleavage": 0.23}, {"variant": "C20U C27G", "self-cleavage": 0.08}, {"variant": "C20U C31A", "self-cleavage": 0.05}, {"variant": "C20U C31G", "self-cleavage": 0.15}, {"variant": "C20U C31U", "self-cleavage": 0.92}, {"variant": "C21A C27A", "self-cleavage": 0.08}, {"variant": "C21A C27U", "self-cleavage": 0.08}, {"variant": "C21A C27G", "self-cleavage": 0.04}, {"variant": "C20U", "self-cleavage": 0.97}, {"variant": "C21U C31A", "self-cleavage": 0.06}, {"variant": "C21U C31G", "self-cleavage": 0.14}, {"variant": "C21U C31U", "self-cleavage": 0.97}, {"variant": "C20U C52A", "self-cleavage": 0.9}, {"variant": "C20U C52G", "self-cleavage": 0.89}, {"variant": "C20U C52U", "self-cleavage": 0.96}, {"variant": "C20U G35A", "self-cleavage": 1}, {"variant": "C20U G35C", "self-cleavage": 0.93}, {"variant": "C20U G35U", "self-cleavage": 1}, {"variant": "C20U U37A", "self-cleavage": 0.96}, {"variant": "C20U U37C", "self-cleavage": 1.02}, {"variant": "C20U U37G", "self-cleavage": 1.04}, {"variant": "C20U G48U", "self-cleavage": 0.1}, {"variant": "C20U G48A", "self-cleavage": 0.1}, {"variant": "C20U G48C", "self-cleavage": 0.1}, {"variant": "C21A G22U", "self-cleavage": 0.1}, {"variant": "C21A G22C", "self-cleavage": 0.07}, {"variant": "C21A G22A", "self-cleavage": 0.11}, {"variant": "C21G G45A", "self-cleavage": 0.04}, {"variant": "C21G G45U", "self-cleavage": 0.02}, {"variant": "C21G G45C", "self-cleavage": 0.02}, {"variant": "C20U G47C", "self-cleavage": 0.15}, {"variant": "C20U G47U", "self-cleavage": 0.29}, {"variant": "C20U G47A", "self-cleavage": 0.28}, {"variant": "C20U C33G", "self-cleavage": 0.07}, {"variant": "C20U C33A", "self-cleavage": 0.11}, {"variant": "C20U C33U", "self-cleavage": 0.77}, {"variant": "C21A U18C", "self-cleavage": 0.82}, {"variant": "C21A U18A", "self-cleavage": 0.83}, {"variant": "C21A U18G", "self-cleavage": 0.6}, {"variant": "C21G G19A", "self-cleavage": 0.05}, {"variant": "C21G G19U", "self-cleavage": 0.03}, {"variant": "C21G G19C", "self-cleavage": 0.02}, {"variant": "C20U G30U", "self-cleavage": 0.04}, {"variant": "C20U G30C", "self-cleavage": 0.06}, {"variant": "C20U G30A", "self-cleavage": 0.05}, {"variant": "C21G G47A", "self-cleavage": 0.03}, {"variant": "C21G G47U", "self-cleavage": 0.03}, {"variant": "C21G G47C", "self-cleavage": 0.04}, {"variant": "C21A C32U", "self-cleavage": 0.07}, {"variant": "C21A C32G", "self-cleavage": 0.09}, {"variant": "C21A C32A", "self-cleavage": 0.08}, {"variant": "C21U C9A", "self-cleavage": 0.55}, {"variant": "C21U C9G", "self-cleavage": 0.74}, {"variant": "C21U C9U", "self-cleavage": 0.92}, {"variant": "C21G G42A", "self-cleavage": 0.05}, {"variant": "C21G G42C", "self-cleavage": 0.05}, {"variant": "C21G G42U", "self-cleavage": 0.02}, {"variant": "C21G U37A", "self-cleavage": 0.13}, {"variant": "C21G U37C", "self-cleavage": 0.08}, {"variant": "C21G U37G", "self-cleavage": 0.14}, {"variant": "C21U C25U", "self-cleavage": 0.88}]}]}
